# Test results taken from ChEMBL document CHEMBL1275487, “Reduced biocide susceptibility in Candida albicans biofilms” (Antimicrob Agents Chemother, 2008).
# Key:
# [1] = test system: Candida parapsilosis; test: Antifungal activity against Candida parapsilosis 5986 grown as planktonic cells by CLSI method; assay type: functional
# Procedure, shortened: (§1)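 Planktonic biocide MICs were determined by CLSI broth microdilution using CLSI endpoints, with the standard CLSI inoculum (0.5 × 10^3 to 2.5 × 10^3 CFU/ml) in RPMI-MOPS. Triplicate, two occasions.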
# [2] = test system: Candida albicans; test: Antifungal activity against Candida albicans K1 grown as planktonic cells using 10^6 to 10^7 cells by CLSI method; assay type: functional, organism-based
# Procedure, shortened: (§2)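 Planktonic susceptibility was tested by the CLSI method with the inoculum raised to the mature-biofilm cell density (10^6 to 10^7 cells/well) in RPMI-MOPS. EC50 and EC80 values were derived. Triplicate, two occasions.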
# [3] = test system: Candida albicans; test: FICI in Candida albicans DAY 185 after 24 hrs in presence of fluconazole; assay type: functional
# Procedure, shortened: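 Checkerboard format on 24 h mature biofilms, with each biocide combined with fluconazole (0.0625 to 1,000 μg/ml). Incubation was 24 h with the combination, followed by an XTT reduction readout against no-drug controls. Fractional inhibitory concentration indices were calculated to gauge how each biocide affects fluconazole activity.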
# [4] = test system: Candida albicans; test: Antifungal activity against Candida albicans K1 grown as planktonic cells by CLSI method; assay type: functional; procedure, shortened: as §1
# [5] = test system: Candida albicans; test: Antifungal activity against Candida albicans DAY 185 assessed as inhibition of biofilm formation after 24 hrs by XTT reduction assay; assay type: functional, organism-based
# Procedure, shortened: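 Biocides were added to the wells at the time of inoculation in 96-well polystyrene plates (RPMI-MOPS, 10^6 to 10^7 cells/well) and incubated 24 h at 30°C (H2O2 1 to 1,000 mM; EtOH 0.05 to 50%; SDS 0.0004 to 0.4%). XTT reduction was then read. EC50 and EC80 are the concentrations giving 50% and 80% OD reduction versus no-drug controls. Triplicate, two occasions.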
# [6] = test system: Candida albicans; test: Antifungal activity against Candida albicans K1 assessed as decrease mature biofilm burden after 24 hrs by XTT reduction assay; assay type: functional, organism-based
# Procedure, shortened: (§3)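 Biofilms formed in 96-well polystyrene plates in RPMI-MOPS, inoculum 10^6 to 10^7 cells/well, 24 h at 30°C, then washed twice with PBS. Biocides were added with fresh medium to the 24 h mature biofilms (H2O2 1 to 1,000 mM; EtOH 0.05 to 50%; SDS 0.0004 to 0.4%). After a further 24 h at 30°C, metabolic activity was read by XTT reduction. EC50 and EC80 are the concentrations giving 50% and 80% reduction in OD versus no-drug controls. Triplicate, two occasions.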
# [7] = test system: Nakaseomyces glabratus; test: Antifungal activity against Candida glabrata 5740 grown as planktonic cells using 10^6 to 10^7 cells by CLSI method; assay type: functional, organism-based; procedure, shortened: as §2
# [8] = test system: Candida parapsilosis; test: Antifungal activity against Candida parapsilosis 5986 assessed as decrease mature biofilm burden after 24 hrs by XTT reduction assay; assay type: functional, organism-based; procedure, shortened: as §3
# [9] = test system: Candida albicans; test: Antifungal activity against Candida albicans DAY 185 grown as planktonic cells by CLSI method; assay type: functional; procedure, shortened: as §1
# [10] = test system: Nakaseomyces glabratus; test: Antifungal activity against Candida glabrata 5740 grown as planktonic cells by CLSI method; assay type: functional; procedure, shortened: as §1
# [11] = test system: Candida parapsilosis; test: Antifungal activity against Candida parapsilosis 5986 grown as planktonic cells using 10^6 to 10^7 cells by CLSI method; assay type: functional, organism-based; procedure, shortened: as §2
# [12] = test system: Nakaseomyces glabratus; test: Antifungal activity against Candida glabrata 5740 assessed as decrease mature biofilm burden after 24 hrs by XTT reduction assay; assay type: functional, organism-based; procedure, shortened: as §3
# [13] = test system: Candida albicans; test: Antifungal activity against Candida albicans DAY 185 assessed as decrease mature biofilm burden after 24 hrs by XTT reduction assay; assay type: functional, organism-based; procedure, shortened: as §3
# [14] = test system: Candida albicans; test: Antifungal activity against Candida albicans DAY 185 grown as planktonic cells using 10^6 to 10^7 cells by CLSI method; assay type: functional, organism-based; procedure, shortened: as §2
SMILES,MIC [1],EC50 [2],EC80 [2],fractional inhibitory concentration index (FICI) [3],MIC [4],EC50 [5],EC80 [5],EC50 [6],EC80 [6],EC50 [7],EC80 [7],EC50 [8],EC80 [8],MIC [9],MIC [10],EC50 [11],EC80 [11],EC50 [12],EC80 [12],EC50 [13],further results
CCO [ALCOHOL],1.5%,6%,13%,<0.5,1.5%,35%,35%,25%,25%,13%,13%,25%,25%,3%,3%,6%,6%,25%,25%,35%,EC80 [13]: 40%; EC50 [14]: 6%; EC80 [14]: 13%
CCCCCCCCCCCCOS(=O)(=O)[O-].[Na+] [SODIUM LAURYL SULFATE],0.01%,0.03%,0.05%,1,0.01%,0.05%,0.1%,0.05%,0.1%,0.03%,0.03%,0.05%,0.1%,0.01%,0.01%,0.03%,0.05%,0.05%,0.05%,0.15%,EC80 [13]: 0.15%; EC50 [14]: 0.05%; EC80 [14]: 0.05%
